Measured values from different studies.
Protocols differ between the studies behind these lines.
Mapk1: Mitogen-activated protein kinase 1 (Mapk1, Mus musculus, UniProt P63085)
PARP3: Protein mono-ADP-ribosyltransferase PARP3 (PARP3, Homo sapiens, UniProt Q9Y6F1)
ADRA1B: Alpha-1B adrenergic receptor (ADRA1B, Homo sapiens, UniProt P35368)

Cc1ccc(Nc2nccc(N(C)c3ccc4c(C)n(C)nc4c3)n2)cc1S(N)(=O)=O  inhibition (Mapk1; enzyme activity, inhibitor; 10 µM): 3%
COc1cc2c(cc1OC)-c1nnnn1CCC2  inhibition (PARP3; enzyme activity, inhibitor; 10 µM): 45%
O=C(O)Cc1ccccc1Nc1c(F)cccc1Cl  inhibition (Prostaglandin G/H synthase 2 (Ptgs2, Mus musculus, UniProt Q05769); enzyme activity, inhibitor; 10 µM, with preincubation): 25%
CNC(=O)c1cc2c(Oc3ccc(NC(=O)C4(C(=O)Nc5ccc(F)cc5)CC4)cc3)ccnc2cc1OC  inhibition (Hepatocyte growth factor receptor (MET, Homo sapiens, UniProt P08581, Y1230H); enzyme activity, inhibitor, radiometric; 1 µM): 99%
CC/C(=N\NC(=O)C(C)Nc1ccccc1)c1ccc(O)c(C)c1O (centres unmarked)  inhibition (cAMP-dependent protein kinase catalytic subunit gamma (PRKACG, Homo sapiens, UniProt P22612); enzyme activity, inhibitor; 0.1 µM): 34.9%
CCN(CC)CCNC(=O)c1c(C)[nH]c(/C=C2\C(=O)Nc3ccc(F)cc32)c1C  inhibition (Mapk1; enzyme activity, inhibitor; 10 µM): -14%
Cn1cnc(Br)c1C1=CN(c2ncnc3[nH]cnc23)CCS1  inhibition (Myosin-IIIa (MYO3A, Homo sapiens, UniProt Q8NEV4); enzyme activity, inhibitor, radiometric; 2 µM): 29.9%
O=C1CCCc2ccc(F)cc2N1  inhibition (PARP3; enzyme activity, inhibitor; 10 µM): 0%
O=C1N=C(N2CCCCN2)S/C1=C\c1ccc(F)cc1O  inhibition (Corticotropin-releasing factor receptor 1 (CRHR1, Homo sapiens, UniProt P34998); ligand displacement, radioligand; 10 µM): < 10%
N#Cc1cc(Cn2c(N3CCCC3)nc3ccccc32)ccc1F  inhibition (ADRA1B; ligand displacement; 10 µM): -7.54%
COc1cc(NC(C)=O)c(Cl)cc1C(=O)Nc1nccs1  inhibition (ADRA1B; cell-free assay; 10 µM): 4.3%
O=C(O)c1ncccc1O  inhibition (Interstitial collagenase (MMP1, Homo sapiens, UniProt P03956); enzyme activity, inhibitor, fluorescence; 1 mM): ~50%
CN(C)C1CCN(CC#Cc2nn(C3CCCC3)c3nc(NCc4ccccc4)ncc23)C1 (centres unmarked)  inhibition (Macrophage colony-stimulating factor 1 receptor (CSF1R, Homo sapiens, UniProt P07333); enzyme activity, inhibitor, FRET; 1 µM): 82%
Ic1cccc2cnccc12  inhibition (PARP3; enzyme activity, inhibitor; 10 µM): 7%
Nc1ccc2c(c1)CCCn1nnnc1-2  inhibition (PARP3; enzyme activity, inhibitor; 10 µM): 0%
COc1cc(CCN2CCN(CCCc3ccccc3)CC2)ccc1O  inhibition (Sodium-dependent dopamine transporter (Slc6a3, Mus musculus, UniProt Q61327); ligand displacement, radioligand; 10 µM, cell membranes): 20%
CCN1CCN(Cc2ccc(NC(=O)c3ccc(C)c(Oc4ccnc5[nH]ccc45)c3)cc2C(F)(F)F)CC1  inhibition (Microtubule-associated serine/threonine-protein kinase 4 (MAST4, Homo sapiens, UniProt O15021); target engagement in cells, inhibitor, chemoproteomics; Huh-7; 1 µM): -11.5%
